High-throughput results as filed in PubChem.
PERK inhibitor: blocks human PERK kinase; Q9NZJ5; CHO PERK-DD fusion, SEAP luminescence translation reporter; inhibition, % at 5.6 µM; actives 0.17% (n = 220,000); AID 1416;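 active means inhibition above the mean inhibition of all tested compounds plus 3 SD, set separately per screening campaign, cut at about 2.9% in these data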;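 further: PERK kinase domain activated by AP20187 dimerizer at 100 nM; 0% = DMSO with dimerizer and 100% = rapamycin at 8.4 µM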
Target sequence (Q9NZJ5 whole entry, looked up, the tested form may be a part): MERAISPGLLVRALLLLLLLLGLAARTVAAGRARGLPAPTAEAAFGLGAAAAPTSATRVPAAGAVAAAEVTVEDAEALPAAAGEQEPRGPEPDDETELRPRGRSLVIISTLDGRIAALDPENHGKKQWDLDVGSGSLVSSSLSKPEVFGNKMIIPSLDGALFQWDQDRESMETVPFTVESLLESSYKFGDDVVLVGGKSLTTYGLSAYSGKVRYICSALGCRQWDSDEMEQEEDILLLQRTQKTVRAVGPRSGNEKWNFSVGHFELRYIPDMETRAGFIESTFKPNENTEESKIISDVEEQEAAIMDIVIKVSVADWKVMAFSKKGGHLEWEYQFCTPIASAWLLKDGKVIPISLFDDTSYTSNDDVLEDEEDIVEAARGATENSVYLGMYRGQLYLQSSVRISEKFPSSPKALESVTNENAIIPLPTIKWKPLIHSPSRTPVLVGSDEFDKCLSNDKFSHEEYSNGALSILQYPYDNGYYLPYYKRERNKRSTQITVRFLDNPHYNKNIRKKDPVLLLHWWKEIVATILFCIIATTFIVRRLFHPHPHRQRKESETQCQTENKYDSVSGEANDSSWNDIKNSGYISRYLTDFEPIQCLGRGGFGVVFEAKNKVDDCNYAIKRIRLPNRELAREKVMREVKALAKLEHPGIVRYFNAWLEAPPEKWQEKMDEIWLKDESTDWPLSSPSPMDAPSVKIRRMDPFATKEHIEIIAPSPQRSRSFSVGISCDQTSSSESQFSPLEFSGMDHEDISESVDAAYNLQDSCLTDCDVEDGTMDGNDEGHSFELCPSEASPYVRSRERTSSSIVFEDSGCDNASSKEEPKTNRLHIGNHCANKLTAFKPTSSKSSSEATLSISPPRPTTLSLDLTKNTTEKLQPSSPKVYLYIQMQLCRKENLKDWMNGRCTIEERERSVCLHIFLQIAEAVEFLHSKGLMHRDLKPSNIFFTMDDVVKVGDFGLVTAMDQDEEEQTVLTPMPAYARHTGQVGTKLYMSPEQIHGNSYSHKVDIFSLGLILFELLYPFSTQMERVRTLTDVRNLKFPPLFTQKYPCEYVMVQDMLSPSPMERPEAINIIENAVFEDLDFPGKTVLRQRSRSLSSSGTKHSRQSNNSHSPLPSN
HKDC1 inhibitor: HKDC1 (human) hexokinase inhibition | inhibition, % at 20 µM | AID 493160 | actives 0.16% (n = 340,000) | Q2TB90 | recombinant HKDC1, G6PDH/diaphorase resazurin coupled fluorescence;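 active means inhibition above about 35% when tested at 20 µM, limit read from the data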;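 further: plate controls were DMSO wells with enzyme for no effect and DMSO wells lacking enzyme for full effect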
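Material – in-house recombinant HK5 (HKDC1) enzyme · Quantity – HKDC1 at 5 µg/mL · Buffer or medium – pH 8.0 Tris buffer with 10 mM MgCl2 · Reagent – glucose with 1 mM ATP · Dosing – single 20 µM dose · Times – reaction time 90 min, room temperature, protected from light · Technique – resorufin fluorescence at 613 nm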
HSV augment: increases HSV replication in cells; HSV replication augmentation in cells, fold increase; maximum fold increase; actives 0.005% (n = 220,000); AID 1956; in the data active means maximum fold increase above about 1.5; inconclusive means no clear call, values can overlap the other calls; tested in PC3 cells
Tb hexokinase: blocks Trypanosoma brucei hexokinase 1 activity; recombinant TbHK1, G6PDH-coupled NADH A340; actives 0.11% (n = 220,000); inhibition, % at 10 µM;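 active means inhibition of 50% or more in the single-dose primary screen; inactive means inhibition below 50%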
Dynein cargo inh: blocks dynein driven cargo transport along microtubules | AID 1381 | z-score, hits read low | 3617.4 mouse cells, GR-EGFP nuclear translocation imaging; test concentration mostly 20 µM; stimulated with dexamethasone, 1 µM; active compounds read low | actives 0.47% (n = 220,000);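 active means plate z-score of nuclear minus cytoplasmic receptor signal below a set negative limit, without overly bright fluorescence or cell loss, cut at about -3.5 in these data, passing the limit was not always enough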;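 further: z-score of nuclear minus cytoplasmic ring GR-EGFP intensity difference per well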
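Buffer or medium: Induction medium lacking tetracycline, stripped serum | Also added: Dexamethasone agonist, 1.0 µM final, for 30 min | Timing: 48 h induction, 1 h compound, 30 min dex at 37 °C | Detection: Formaldehyde fixation, Hoechst nuclear stain, 10x automated fluorescence imaging | Measure: Nuclear versus cytoplasmic GR-EGFP signal, averaged per well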
Autophagy mod: autophagy modulation, high-content screen. MEF GFP-LC3 puncta imaging; test concentration mostly 10 µM. calls only at 10 µM (by protocol). actives 0.98% (n = 190,000);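 active means percentage of spot-positive cells more than 3 SD above its plate mean, without a fluorescence outlier flag or 80% toxicity; inconclusive means no clear call, values can overlap the other calls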;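 further: spot-positive cell cutoff set from DMSO-treated cells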
Dynein inh conf: dynein cargo transport inhibition, confirmation. shares compounds with Dynein cargo inh. 3617.4 GR-EGFP nuclear translocation imaging, dexamethasone-induced. calls only at 20 µM. actives 69% (n = 1,000). AID 463116;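 active means inhibition of receptor movement into the nucleus at or above a set limit in both runs, with normal cell brightness and cell count; inconclusive means limit reached in only one run, brightness and count normal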;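 further: dexamethasone at 1 µM final in well for 30 min; nuclear minus cytoplasmic GR-EGFP mean intensity difference in channel 2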
* hit, by the source's call; i = inactive; ? = inconclusive; nt = not tested or not shown; + = active, no number. In the library only some 1.2% were active in any assay of this set; here they are far more common.

SMILES	PERK inhibitor	HKDC1 inhibitor	HSV augment	Tb hexokinase	Dynein cargo inh	Autophagy mod	others
Cn1ncnc2c(=O)n(C)c(=O)nc1-2	nt	69*	i	nt	nt	nt
CN1C(=O)NC(=O)/C(=C/c2ccc([N+](=O)[O-])o2)C1=O	2	9	i	-16	-0.24	nt
O=c1[nH]sc2cc(F)ccc12	0	-2	i	6	-4.9*	i	Dynein inh conf=+
O=C1NC(=O)N(c2cccc(Br)c2)C(=O)/C1=C/c1ccsc1	2	15	i	-5	-0.27	i
CN1C2CCC1/C(=C/c1ccccn1)C(=O)/C2=C\c1ccccn1	-1	-8	i	-18	-3.6*	i
CCOC(=O)C1=C(N)OC2=C(C(=O)CCC2)[C@]12C(=O)N(CC(N)=O)c1ccccc12	1	-1	i	-9	1.1	nt
CNC(=O)O/N=C/c1nn(C(=O)C(C)(C)C)cc1Br	3.2*	-1	i	-12	-0.8	nt
COc1ccc(C)cc1NC(=O)c1c(C)nn(Cc2ccccc2)c1Cl	0	-2	i	-2	0.086	i
Cc1ccc(N2C(=O)NC(=O)/C(=C/C=C/c3ccco3)C2=O)cc1	1	-1	?	7	-4.5*	i	Dynein inh conf=+
CN1C(=O)NC(=O)/C(=C/c2ccc([N+](=O)[O-])s2)C1=O	0	5	i	-23	-5.5*	nt	Dynein inh conf=+
S=P(NCCSCc1ccccc1)(N1CC1)N1CC1	nt	2	nt	nt	nt	nt
O=C1NC(=O)N(c2ccc(Br)cc2)C(=O)/C1=C/c1ccsc1	0	-6	i	-1	0.11	+
Cc1cc(/C=C2\C(=O)NC(=O)N(c3ccccc3F)C2=O)c(C)n1-c1cc(C(=O)O)cc(C(=O)O)c1	nt	2	nt	nt	nt	nt
Cc1cc(C)cc(N2C(=O)NC(=O)/C(=C\C=C\c3ccco3)C2=O)c1	1	6	nt	22	-4.5*	i	Dynein inh conf=+
O=C(Nc1cccc(Cl)c1)OCC#CCN1CCCC1	nt	-5	nt	nt	nt	nt
O=C1NC(=O)N(c2ccccc2)C(=O)/C1=C\c1ccc([N+](=O)[O-])s1	0	2	i	-10	-6*	nt	Dynein inh conf=+
CCc1c(C)nc(N)nc1N1N=C1SC(C(C)=O)C(C)=O	2	4	i	0	1.8	i
CCOc1ccc(N2C(=O)/C(=C/c3ccco3)C(=O)NC2=S)cc1	nt	81*	nt	nt	nt	nt
COc1ccc(NC(=S)NC(NC(=O)CF)C(Cl)(Cl)Cl)cc1[N+](=O)[O-] (stereo unspecified)	0	21	i	-5	-0.13	i
COC(=O)C1=C(c2cc3ccccc3o2)C[C@@H]2CC[C@H]1N2C(=O)N1CCC(C)CC1	nt	-1	i	nt	nt	nt
O=c1[nH]c(=O)n(-c2cccc(Cl)c2)c(O)c1/C=N/c1ccccn1	0	1	i	-1	-0.36	i
CN(C)c1ccc(N=Cc2c(O)n(CCC3=CCCCC3)c(=O)[nH]c2=O)cc1	1	14	i	-11	-0.73	+
O=c1ccc2c(O)c3ccoc3cc2o1	nt	8	nt	nt	nt	nt
COC(=O)C1=C(c2cccc(OCc3ccccc3)c2)C[C@@H]2CC[C@H]1N2C(=O)NC1CCN(Cc2ccccc2)CC1	nt	-2	nt	nt	nt	nt
COc1ccc2nc(/N=C/c3c(O)n(-c4cccc(Cl)c4)c(=O)[nH]c3=O)sc2c1	2.9*	6	i	-5	-0.33	i
SMILES	PERK inhibitor	HKDC1 inhibitor	HSV augment	Tb hexokinase	Dynein cargo inh	Autophagy mod	others
Cc1ccc2c(c1)CC1(CN2C)C(=O)NC(=O)N(CCc2ccccc2)C1=O (stereo unspecified)	-1	6	i	-3	-0.31	i
CN1CCc2cc(O)cc3c2[C@H]1Cc1ccc(O)c(O)c1-3	nt	1	i	nt	nt	nt
CC(C)(C)N(NC(=O)c1ccccc1)C(=O)c1ccccc1	1	0	i	-1	0.12	i
COc1ccc(N2C(=O)CC(N3CC=C(c4ccccc4)CC3)C2=O)cc1 (stereo unspecified)	0	-1	i	-3	-1.4	i
Cc1c2ccncc2c(C)c2c1[nH]c1ccccc12	-2	-3	i	3	-3.7	+
O=c1cc(C(F)(F)F)c2cc3c4c(c2o1)CCCN4CCC3	0	-3	?	-3	-4.8*	i	Dynein inh conf=+
CCc1ccc(N2C(=O)NC(=O)/C(=C\C=C\c3ccco3)C2=O)cc1	1	11	?	-1	-3.9*	nt	Dynein inh conf=+
COc1ccc(OC)c(N2C(=O)NC(=O)/C(=C\c3ccc([N+](=O)[O-])s3)C2=O)c1	0	12	i	-9	-5.6*	i	Dynein inh conf=+
CCN(CC)c1ccc(N=Cc2c(O)n(CCC3=CCCCC3)c(=O)[nH]c2=O)cc1	1	3	nt	7	0.19	+
CCOc1ccc(N2C(=O)/C(=C\c3cccs3)C(=O)NC2=S)cc1	1	13	i	6	-4.4*	i	Dynein inh conf=+
CC(/C=N/NC(=O)c1n[nH]c2c1CCC2)=C\c1ccccc1	0	-4	i	-16	0.55	+
CN(C)/C=c1\sc2c(C#N)cc(C(=O)c3ccc(Br)cc3)n2c1=O	1	10	3.4*	0	-0.31	i
CN(C)C(=O)Oc1ccc(OCc2nc3ccccc3[nH]2)cc1	0	-7	i	2	-0.53	i
COc1ccc(CCn2c(O)c(C=NCc3ccc4c(c3)OCO4)c(=O)[nH]c2=O)cc1OC	0	3	i	2	-0.28	i
COC1=CC(=O)[C@]2(C=C1OC)OC[C@@H]1Oc3c(ccc4c3C=CC(C)(C)O4)C(=O)[C@@H]12	nt	4	nt	nt	nt	nt
O=[N+]([O-])c1ccc(NCc2ccccc2)c2nonc12	0	-5	?	-7	-6.8*	i	Dynein inh conf=+
O=C1NC(=O)N(c2ccccc2)C(=O)/C1=C\c1ccc([N+](=O)[O-])o1	1	nt	i	3	0.073	nt
CCN(CC)c1ccc(N=Cc2c(O)n(-c3ccc(Cl)cc3)c(=O)[nH]c2=O)cc1	1	6	?	0	-0.15	+
O=C1NC(=O)N(Cc2ccc(F)cc2)C(=O)/C1=C\C=C\c1ccco1	-1	18	?	1	-5.1*	nt	Dynein inh conf=+
CC1=CC(=C2C(=O)NC(=S)NC2=O)C=C(C(F)(F)F)N1Cc1ccccc1	-1	2	i	-1	-0.12	+
COc1ccc(NC(=O)c2cc([N+](=O)[O-])ccc2N2CCNCC2)cc1	0	-5	i	-9	1.7	+
Cc1cc2c(C(F)(F)F)cc(=O)oc2c2c1NCCC2	1	-4	?	3	0.12	i
CC(C)c1ccc(N2C(=O)NC(=O)/C(=C/C=C/c3ccco3)C2=O)cc1	1	10	?	20	-0.068	i
CN1CCC(O)(c2ccc(Cl)cc2)C(C(=O)c2ccc(Cl)cc2)C1 (stereo unspecified)	2	0	i	4	-0.96	i
CCCCCCOc1ccc(CN2CCN(C)CC2)cc1	0	-8	i	3	-0.32	+
O=C(COc1ccccc1)c1cn(Cc2ccccc2)c2ccccc12	0	4	i	1	0.38	i
